# Source: PubChem BioAssay
# MT stabilize HCS – microtubule stabilizers in HeLa cells, primary screen, imaging, high-content imaging; HeLa tubulin immunostaining HCS, 24 h; share of cells brighter than vehicle mean+2SD; % tubulin-high responders, % at 10 µM; 200,000 compounds, 0.83% hits; AID 2205, 2009;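 active = plate Z-score above 3 for both tubulin-high and condensed-nucleus cell shares, with cell loss under 80%, at 10 µM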;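 also: anti alpha tubulin signal scored within the nucleus-defined area of each cell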
# Ba/F3 V617F tox – reduced viability of JAK2V617F-dependent Ba/F3 cells, primary screen, JAK2V617F inhibitor project, cell-based, Ba/F3 EpoR-JAK2V617F, luminescence | ATP luminescence | inhibition, % at 5.6 µM | 220,000 compounds, 1.1% hits | AID 1446, 2008;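 active = inhibition above the campaign mean plus 3 SD over all tested compounds, cut at about 24% in these data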;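 also: cytokine-independent growth of Ba/F3 cells driven by EpoR plus mutant JAK2; 0% = DMSO-treated cells and 100% = JAK inhibitor I control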
# KLF5 inh – KLF5 expression inhibitors, primary screen, DLD-1 cells, luminescence. 290,000 compounds, 0.23% hits. inhibition, % at 5 µM. DLD-1 KLF5 promoter-luciferase reporter. AID 1700, 2009;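 active = inhibition above a per-plate limit of that plate's mean compound inhibition plus 3 SD, cut at about 60% in these data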;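 also: 0% = DMSO wells and 100% = LY294002 at 200 µM; higher means less KLF5 promoter-driven luciferase light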
# BaF3 tox – parental Ba/F3 cell viability inhibition, counter-screen for JAK2V617F inhibitor project, murine pro-B, CellTiter-Glo luminescence; CellTiter-Glo ATP luminescence; inhibition, % at 5.6 µM; 220,000 compounds, 1.1% hits;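 active = inhibition above a per-campaign cutoff, the mean inhibition of all tested compounds plus 3 SD, cut at about 27% in these data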;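 also: 0% = DMSO wells and 100% = JAK Inhibitor I control wells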
# IEC-6 tox – cytotoxicity in IEC-6 intestinal epithelial cells, primary screen, cytotoxicity control for KLF5 inhibitor project, cell-based, luminescence; inhibition, % at 5 µM; 290,000 compounds, 0.78% hits; AID 1825, 2009; IEC-6 cytotoxicity, luminescence viability;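 also: 0% = plate median of test compound wells and 100% = cytotoxic reference compound wells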
# bCat nuc transl – modulators of beta-catenin nuclear translocation, primary screen, imaging, HeLa cells, immunofluorescence, high-content. nuclear translocation activity, % at 5 µM. 190,000 compounds, 0.3% hits. AID 1665, 2009;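 active = nuclear translocation activity above 50% at 5 µM, with a well cell count of 50 or more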;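 also: per-cell ratio of nuclear to cytoplasmic median beta-catenin stain intensity; plate controls were DMSO negative control for no effect and GSK-3 inhibitor IX positive control for full effect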
#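 Test system: human HeLa cells, native beta-catenin. Compound dosing: 5 µM primary single dose, 0.1% DMSO, 0.02–20 µM confirmation series. Incubation: compound exposure 24 h at 37°C. Detection: beta-catenin immunostaining with DAPI counterstain, 20x imaging, 6 fields/well. Read-out basis: Nuclear/cytoplasmic beta-catenin signal ratio, % activation.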
# IEC-6 tox confirm – cytotoxic compounds in IEC-6 epithelial cells, confirmation, cytotoxicity control, cell-based, luminescence | inhibition, % at 5 µM | shares compounds with IEC-6 tox | IEC-6 rat intestinal epithelial viability | 1,900 compounds, 63% hits | AID 1907, 2009;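 also: 0% = vehicle and 100% = reference cytotoxic drug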
# Numbers without * were called inactive; . = no result given. This is a sample that favours compounds with a hit; in the whole collection about 2.1% have one here. Rule as the data show it, unless noted: active = inhibition above about 22%; inactive = the rest.
SMILES,MT stabilize HCS,Ba/F3 V617F tox,KLF5 inh,BaF3 tox,IEC-6 tox,bCat nuc transl,IEC-6 tox confirm
O=C(N/N=C/c1ccc(O)cc1O)c1ccncc1,.,.,6.3,.,-2.9,.,.
CCCOc1ccc(C(=O)NNC(=S)NC(=O)c2cccs2)cc1,.,.,27.6,.,38.7*,.,50.1*
Cc1ccc(NC(=O)CN(C)C(=O)C2CC(=O)N(Cc3ccccc3)C2)cc1 (centres undefined),.,.,-26.7,.,-2.0,.,.
COc1cc(OC)c(NC2=CC(=O)C(=O)c3ccccc32)cc1Cl,.,.,42.2,.,77.7*,.,30.8*
Nc1c(C(=O)c2ccccc2)sc2nsc(SCCN3CCOCC3)c12,.,-1.6,-37.3,3.7,-2.1,2.7,.
COc1ccccc1Nc1c2c(nc3ccccc13)CCC2,.,.,13.7,.,47.9*,.,30.9*
CC(C)(C)NC(=O)Cn1cc(C#N)c2cc(Br)ccc21,3.2,5.2,-9.6,6.8,0.3,.,.
C=CCn1c(SCC(=O)c2cccs2)nc2sc(C)c(C)c2c1=O,2.1,5.9,-12.3,7.5,68.0*,-1.9,46.4*
CCc1nc2ccccc2c(C(=O)OCC(=O)C(C)(C)C)c1C,5.1,3.4,-15.3,6.2,23.5*,2.4,-3.1
CCOc1ccc(C(=O)N/N=C(\c2ccccc2)c2ccccn2)cc1,1.8,85.9*,18.6,79.7*,26.2*,2.3,68.3*
Cc1ccc(C(=O)c2cc([N+](=O)[O-])ccc2N2CCCCC2)cc1C,4.2,82.8*,3.4,75.1*,57.8*,77.9*,61.3*
CCn1ncc(C2=NOC(C(=O)NCc3ccc(OC)cc3)C2)c1C (centres undefined),17.9*,-2.4,-2.7,0.8,22.5*,146.8*,10.1
COc1ccc(CC(=O)NCc2ccccc2)cc1,.,.,44.7,.,50.0*,.,37.1*
COc1cc2ncnc(NCc3ccccc3Cl)c2cc1OC,1.1,2.9,4.5,5.3,22.2*,1.8,36.4*
COC(=O)C1=C(NC(C)=O)CCS1,3.2,6.8,-22.0,8.4,22.8*,-0.7,3.6
O=C(NCCCCc1ccccc1)C12CN(Cc3ccccc3)CC1C(c1ccc([N+](=O)[O-])cc1)=NO2 (centres undefined),2.4,-1.9,-10.9,0.6,-0.9,0.0,.
CCCCOc1ccc(CSC(CC(=O)O)C(=O)O)cc1 (centres undefined),1.8,-0.8,-15.1,-0.8,-4.7,-2.9,.
CCc1ccc(OCC(O)CN2CCN(c3ccc(OC)cc3)CC2)cc1 (centres undefined),.,.,5.6,.,3.7,.,.
CC1SCC(=O)N(CC(=O)Nc2ccc3c(c2)OCCO3)C1=O (centres undefined),3.3,0.5,-22.8,2.2,-2.0,-1.8,.
c1cnc2c(c1)ccc1cccnc12,5.2,7.2,47.2,3.5,69.6*,2.2,79.9*
Cn1cnnc1SCC(=O)Nc1nc(-c2ccccc2)cs1,3.0,-2.9,-17.7,2.4,6.9,0.4,.
O=C(N1CCN(CCO)CC1)N1c2ccccc2CCc2ccccc21,.,-3.0,-7.8,-2.8,-1.9,-1.0,.
CC(=O)c1sc2nsc(SCCN3CCOCC3)c2c1N,.,-2.9,-0.1,-1.5,24.1*,0.6,6.8
O=C1C(=O)N(CCS(=O)(=O)c2ccccc2)c2ccc(Cl)cc21,.,.,-15.1,.,40.3*,.,4.0
Cc1ccc2c(c1)N(C)/C(=C/c1cccc[n+]1CCO)S2,.,.,-21.6,.,-7.6,.,.
COc1ccc(NS(=O)(=O)c2cccc(NC(=O)c3ccc(Cl)nc3)c2)cc1,16.1*,62.8*,12.2,78.2*,33.3*,1.2,18.4
COc1cc(NC(=O)c2ccc([N+](=O)[O-])o2)ccc1NC(=O)c1ccco1,.,.,-14.8,.,100.1*,.,20.1
Cc1ccc(-c2[nH]c3ccccc3c2C(C[N+](=O)[O-])c2ccco2)cc1 (centres undefined),1.9,0.2,10.5,3.3,24.8*,2.7,9.7
Cc1ccc2nc(N(CCCN(C)C)C(=O)c3ccco3)sc2c1,2.9,4.6,-49.2,7.9,2.5,-1.2,.
COc1ccc(Cl)cc1NS(=O)(=O)c1ccc(OC)c(OC)c1,2.8,-1.4,-41.6,1.6,-5.4,2.7,.
